ABCB6 inh MLPCN: inhibitors of human ABC transporter ABCB6; 0.19% of 360,000 active; fluorescence ratio to DMSO, % at 10 µM; K562-ABCB6 porphyrin accumulation, flow cytometry, 1 h; active compounds read low;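 active = fluorescence ratio to DMSO below 75%, the collection mean minus 3 SD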;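 also: signal is porphyrin accumulated inside mitochondria; lower ratio means ABCB6 inhibition with less porphyrin fluorescence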
MC4R barr agon: human MC4R agonism via beta-arrestin. U2OS MC4R beta-arrestin complementation, luminescence; percent of melanotan II response, DMSO zero. activation, % at 8.9 µM. 0.98% of 360,000 active. AID 540308;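 active = activation above a per-plate cutoff, the mean activation of sample wells on that plate plus 3 SD, cut at about 8% in these data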
Granule exo inh: lytic granule exocytosis inhibition. TALL-104 LAMP-1 surface exposure, flow cytometry; cells stimulated with thapsigargin and PMA. inhibition, % at 10 µM. 0.66% of 360,000 active;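 active = inhibition above about 55%, limit read from the data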
hiPSC survival: increases survival of single human iPS cells; hiPSC single-cell survival, ATPlite luminescence; 100% = ROCK inhibitor wells, 0% = DMSO; survival enhancement, % at 20 µM; 0.044% of 360,000 active; in the data active = survival enhancement above about 18%;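 also: cells exposed to compounds for 16 hours before the ATP read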
MC4R antagonist: antagonists of human melanocortin 4 receptor (MC4R). P32245. MC4R-expressing cells, MTII-stimulated cAMP, LANCE TR-FRET. inhibition, % at 6.5 µM. 0.48% of 360,000 active;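 active = inhibition above its plate's cutoff, the mean of tested wells on that plate plus 3 SD, cut at about 29% in these data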
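Assay system: human MC4R-expressing U2OS cells; reagent: Melanotan II stimulation of cells; dosing: 6.5 µM single dose; timing: compound 30 min, challenge 1 h, detection 1 h; signal: TR-FRET cAMP assay; replicates: one well per compound, no replicates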
Tb MetRS inh: Trypanosoma brucei MetRS inhibition | purified T. brucei MetRS, ATP depletion, Kinase-Glo luminescence | inhibition, % at 11.9 µM | 0.4% of 360,000 active;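 active = inhibition above a per-plate cutoff of the control wells' mean inhibition plus 3 SD, cut at about 5.5% in these data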
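System: purified T. brucei MetRS enzyme / Detection: Kinase-Glo luciferase luminescence reporting remaining unconsumed ATP / Medium: HEPES buffer with MgCl2, KCl, DTT, spermine, BSA, pyrophosphatase / Replication: singlicate, one well per compound / Evaluation: percent inhibition relative to median high and low control wells / Schedule: 2 h aminoacylation at 25 °C after 15 min preincubation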
MC4R barr ag: human MC4R beta-arrestin agonism confirmation | shares compounds with MC4R barr agon | U2OS MC4R beta-arrestin recruitment, luminescence; scaled DMSO 0%, Melanotan II 100% | activation, % at 8.9 µM | 31% of 2,400 active | AID 602192;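 active = mean activation across replicates above the hit cutoff set in the earlier primary screen, cut at about 8% in these data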
MOR-DOR barr ag: OPRM1-OPRD1 heterodimer agonism counter-screen | shares compounds with MC4R barr agon | U2OS PathHunter beta-arrestin, beta-gal luminescence; percent of deltorphin B response, DMSO zero | activation, % at 9.2 µM | 5.8% of 2,400 active | AID 602194;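 active = mean activation across replicates exceeds the hit threshold derived in the earlier primary screen, cut at about 18% in these data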
Target sequence (P35372 whole entry, looked up): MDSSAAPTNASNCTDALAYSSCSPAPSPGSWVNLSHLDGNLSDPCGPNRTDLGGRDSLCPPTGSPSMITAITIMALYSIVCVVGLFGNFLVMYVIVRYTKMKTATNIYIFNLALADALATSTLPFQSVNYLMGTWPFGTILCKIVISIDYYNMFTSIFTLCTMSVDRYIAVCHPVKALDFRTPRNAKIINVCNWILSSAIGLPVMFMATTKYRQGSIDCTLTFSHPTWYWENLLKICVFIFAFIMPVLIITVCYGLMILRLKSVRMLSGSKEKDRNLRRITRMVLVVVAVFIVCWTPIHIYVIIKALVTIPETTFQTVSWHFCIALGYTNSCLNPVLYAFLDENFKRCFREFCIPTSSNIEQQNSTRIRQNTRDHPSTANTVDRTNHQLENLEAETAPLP
Target sequence (P41143 whole entry, looked up): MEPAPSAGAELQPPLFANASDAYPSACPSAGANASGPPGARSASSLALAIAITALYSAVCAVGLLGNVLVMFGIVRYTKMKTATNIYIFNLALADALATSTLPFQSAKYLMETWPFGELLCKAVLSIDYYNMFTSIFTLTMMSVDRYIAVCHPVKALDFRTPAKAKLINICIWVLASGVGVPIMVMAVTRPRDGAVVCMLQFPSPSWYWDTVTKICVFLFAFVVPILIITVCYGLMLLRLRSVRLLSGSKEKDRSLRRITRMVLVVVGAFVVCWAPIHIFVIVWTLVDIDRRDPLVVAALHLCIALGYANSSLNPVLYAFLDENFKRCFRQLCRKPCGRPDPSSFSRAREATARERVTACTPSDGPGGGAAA
Hits are given with their value; - = inactive; . = no result shown; ! = repeats disagree. The list is not random: actives were taken first. Their share in the collection is about 2.6%.

SMILES | ABCB6 inh MLPCN | MC4R barr agon | Granule exo inh | hiPSC survival | MC4R antagonist | Tb MetRS inh | MC4R barr ag | MOR-DOR barr ag
CCCCCCCCCCOC(=O)Cn1c(COc2cccc(C)c2)[n+](C)c2ccccc21 | - | 19.5 | 74.4 | - | - | - | 28.3 | -
Cc1cc(C(=O)OC(C)C(=O)Nc2nc(-c3ccccc3)cs2)c(C)o1 (centres undefined) | - | - | - | - | - | - | . | .
Cc1cc(C)n2nc(C(=O)OCC(=O)N(C)CC(=O)Nc3ccccc3Cl)nc2n1 | - | - | - | - | - | - | . | .
O=C(NCc1ccccc1Br)c1ccncc1 | - | - | - | - | - | - | . | .
CCCCC(CC)Cn1c(N)c(C#N)c2nc3ccccc3nc21 (centres undefined) | - | 17 | - | - | - | - | 19 | -
COc1ccc2c(Cl)c(C(=O)N/N=C/c3ccc4c(c3)OCO4)sc2c1 | - | 12 | - | - | - | - | - | -
O=C(COC(=O)Cc1cccs1)NCc1ccc(F)cc1 | - | - | - | - | - | - | . | .
CCCC(C)c1nnc(NC(=O)CCS(=O)(=O)Cc2ccccc2)s1 (centres undefined) | - | - | - | - | - | - | . | .
COc1ccccc1NC(=O)COC(=O)c1ccc2c(c1)OCCO2 | - | 19 | - | - | - | - | - | -
COc1cc(-c2cc(NC=O)c3ncc(-c4ccc(C(C)=O)cc4)n3c2)cc(OC)c1OC | - | 26 | - | - | - | - | 18 | -
Cc1ccccc1C(=O)NC1CC2CCCC(C1)N2Cc1ccc(Cl)cc1 (centres undefined) | - | - | - | - | - | - | . | .
c1ccc(CCNc2ncnc3ccccc23)cc1 | - | - | - | - | - | - | . | .
CC(=O)OC1C=CCC2C(=O)c3cccc(O)c3C(O)C12 (centres undefined) | - | - | - | - | - | - | . | .
Clc1ccc(C2=Nn3c(nnc3-c3cc(-c4ccccc4)n[nH]3)SC2)cc1 | - | 41 | - | - | - | - | 23 | -
CC(C)CCCCCCCCCCCCC(=O)NCC(=O)NC1C(C)OC(Nc2ncnc3nc[nH]c23)C(O)C1O (centres undefined) | - | 16 | - | - | - | - | 11 | 28
O=C(O)CCN1C(=O)/C(=C/c2cn(-c3ccccc3)nc2-c2cccs2)SC1=S | - | 27 | - | - | - | - | - | -
Cc1[nH]nc(N=CC2=C(O)CC(C)(C)CC2=O)c1-c1ccc(Cl)cc1 | - | - | - | - | - | - | . | .
COc1ccc(OC)c(CCNC(=O)CCc2nnc3ccc(N4CCOCC4)nn23)c1 | - | - | - | - | - | - | . | .
Cc1ccc(NC(=O)COC(=O)c2ccccc2Nc2ccccc2)cc1 | - | 13 | - | - | - | - | - | -
O=C1CC(SC(=Nc2ccccc2)Nc2ccccc2)C(=O)N1c1ccc(Cl)cc1 (centres undefined) | - | 12.5 | - | - | - | - | - | -
COc1cc(Cn2c(-c3nonc3N)nc3ccccc32)ccc1C | - | 10 | - | - | - | - | - | -
COc1c(C(=O)Nc2ccc3[nH]c(=O)[nH]c3c2)cc2ccccc2c1Br | - | 12 | - | - | - | - | - | -
COc1cc(C(=O)NC(=S)Nc2ccc(NC(=O)c3ccco3)cc2)cc(OC)c1OC | - | 11 | - | - | - | - | - | -
CCOc1ccccc1NC(=O)Cn1nnc(-c2ccc(OCC)c(OCC)c2)n1 | - | 9.7 | - | - | - | - | - | -
COc1cc2nc(SCc3ccc(C(F)(F)F)cc3)n(Cc3cccs3)c(=N)c2cc1OC | - | 14 | - | - | - | - | - | -
SMILES | ABCB6 inh MLPCN | MC4R barr agon | Granule exo inh | hiPSC survival | MC4R antagonist | Tb MetRS inh | MC4R barr ag | MOR-DOR barr ag
Cc1ccc(C(C)C)c(OCC(=O)NNCC(=O)Nc2cccc(F)c2)c1 | - | 13.7 | - | - | - | - | 10.2 | -
Cc1cc(C)cc(Cn2cc(CN3CC(N4CCN(C)CC4)CS3(=O)=O)nn2)c1 (centres undefined) | - | . | - | - | . | - | . | .
C[C@@H](c1ccccc1)N1C[C@H](COCc2ccccc2)Oc2cc(N3CC[C@@H](N(C)C)C3)ccc2S1(=O)=O | - | . | - | - | . | - | . | .
NC(Cc1ccc(C(F)(F)F)cc1)c1csc(NC(=O)NCCc2ccccc2)n1 (centres undefined) | - | 14.1 | - | - | - | - | 22.1 | 18.1
Cc1cc(F)cc(-c2cc(C(=O)NCc3cccc(Cl)c3)[nH]n2)c1 | - | 13 | - | - | - | - | - | -
CC(C)Oc1ccc(C(=O)OCC(=O)NC(=O)NC2CCCC2)cc1 | - | - | - | - | - | - | . | .
COc1cc(C(=S)N2CCC(Cc3ccccc3)CC2)ccc1OCC(N)=O | - | - | - | - | - | - | . | .
COC(=O)c1ccccc1NC(=O)COC(=O)/C=C/c1cccs1 | - | 20 | - | - | - | - | - | -
O=C(O)CC(NCc1ccco1)C(=O)Nc1cccc(O)c1 (centres undefined) | - | - | - | - | - | - | . | .
O=C(NCc1ccccc1)N1CCN(c2ccc(Cl)c(Cl)c2)CC1 | - | 22.2 | - | - | - | - | - | -
COc1cccc(C(=O)O/N=C(\N)CS(=O)(=O)c2ccccc2)c1 | - | - | - | - | - | - | . | .
COc1cc2nc(N(CCN(C)C)C(=O)c3ccc4ccccc4c3)sc2cc1OC | - | - | - | - | - | - | . | .
O=C(Nc1ccccc1C(=O)N1CCCCC1)c1ccccc1C(F)(F)F | - | - | - | - | - | - | . | .
Fc1ccc2nc(C(F)(F)F)cc(N3CCOCC3)c2c1 | - | - | - | - | - | - | . | .
COc1ccccc1CNC1CCN(Cc2ccccc2)CC1 | - | - | - | - | - | - | . | .
c1ccc(-c2nc(-c3cccs3)[nH]c2-c2ccccc2)cc1 | - | 9.6 | - | - | - | - | - | -
CCOc1ccc(-c2nnn(CC(=O)Nc3cc(OC)cc(OC)c3)n2)cc1OCC | - | 11.1 | - | - | - | - | - | -
Cc1noc(C)c1C(=O)OCC(=O)Nc1c(F)cccc1F | - | - | - | - | - | - | . | .
Cc1cc([N+](=O)[O-])nn1CC(=O)Nc1cnc2ccccc2c1 | - | - | - | - | - | - | . | .
